From ChEMBL document CHEMBL1125560, “Synthesis and physicochemical properties of sulfamate derivatives as topical antiglaucoma agents” (J Med Chem, 1992)

Key:
Oryctolagus cuniculus = assay: Compound was evaluated for decrease in intraocular pressure (IOP) (mmHg) at 1 hour postdosing to New Zealand white rabbits with 2% solubility; type: functional, Eye
Outline: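 New Zealand white rabbits, at least six per test, 2–10 experiments. Eyes given one drop of topical anesthetic (proparacaine) before tonometer IOP readings, taken before dosing and at 1 h intervals after. Drug at 2% in 0.5% hydroxyethylcellulose, 50 μL to one eye, vehicle to the other. Value is treated-eye minus control-eye IOP at 1 h, mean.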

[1] = Solubility in water at pH 5.0; type: physicochemical
Outline: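 Not measured directly. Intrinsic solubility S0 comes from equilibrium solubility in pH 7.4 phosphate buffer (2–4 days, UV read-out). Solubility at pH 5 is then calculated as S = S0(1 + 10^(pKa1−pH) + 10^(pH−pKa2)), using the imidazole and sulfonamide pKa values.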

[2] = Intrinsic solubility of the compound; type: ADME; details: read-out: S
Outline: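 Compound equilibrated 2–4 days in pH 7.4 phosphate buffer in sealed rotating tubes, amount tripled if all dissolved. pH and concentration then measured: solution filtered (0.2 μm), diluted, concentration read by UV spectrum. Intrinsic solubility S0 derived from S = S0(1 + 10^(pKa1−pH) + 10^(pH−pKa2)).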

Carbonic anhydrase = Carbonic anhydrase (Bos taurus, UniProt P00921+Q95323+P18915+Q3SZX4); assay: Bovine erythrocyte carbonic anhydrase inhibitory activity of the compound.
[3] = (§1) Partition coefficient at pH 7.4 between chloroform and water as a measure of lipid solubility.; type: ADME; details: read-out: pKa1
Outline: (§2)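 Drug dissolved in 0.05 M phosphate buffer, pH 7.4, and shaken with an equal volume of chloroform to equilibrium. Aqueous drug concentration found from carbonic anhydrase inhibitory activity of aqueous samples against a standard curve. Organic concentration obtained by difference. Reported as organic/aqueous concentration ratio.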

[4] = Compound was evaluated for partition coefficient at pH 7.4 (CHCl3/buffer); details: octanol/water
[5] = as §1
[6] = Partition coefficient of the compound at pH 7.4 between chloroform and water as a measure of lipid solubility.; type: ADME; details: read-out: pKa2; outline: as §2

Row | solubility [1] | solubility [2] | IC50 (Carbonic anhydrase) | pKa [3] | Partition coefficient [4] | pKa [5] | pKa [6] | Compound | IOP (Oryctolagus cuniculus)
1 | 1500 µg/mL | 250 µg/mL | 69 nM | 5.71 | 2.2 | 8.91 |  | Cl.NS(=O)(=O)OCCOc1cccc(-n2ccnc2)c1 | 2.3 mmHg
2 | < 710 µg/mL |  |  |  |  |  |  | CC(=O)Nc1nnc(S(N)(=O)=O)s1.Cl | 0 mmHg
3 | 1600 µg/mL | 120 µg/mL | 250 nM | 6.09 | 5.5 |  | 9.22 | Cl.NS(=O)(=O)OCCCOc1ccc(-n2ccnc2)cc1 | 0 mmHg
4 | 6300 µg/mL | 470 µg/mL | 94 nM | 6.09 | 0.73 | 8.08 |  | Cc1cn(-c2cccc(OS(N)(=O)=O)c2)cn1.Cl | 
5 | 38000 µg/mL | 11000 µg/mL | 42 nM | 5.4 | 0.28 | 9.05 |  | Cl.NS(=O)(=O)Oc1cccc(-n2ccnc2)c1 | 1.5 mmHg
6 | 1000 µg/mL | 230 µg/mL | 120 nM | 5.54 | 0.16 | 8 |  | Cl.NS(=O)(=O)Oc1ccc(-n2ccnc2)cc1 | 1.3 mmHg
7 | 114000 µg/mL | 1400 µg/mL | 77 nM | 6.9 | 1.1 |  | 8.99 | Cc1nccn1-c1cccc(OCCOS(N)(=O)=O)c1.Cl | 1.7 mmHg
8 | 4900 µg/mL | 220 µg/mL | 210 nM | 6.34 | 4.6 | 8.96 |  | Cc1cn(-c2cccc(OCCOS(N)(=O)=O)c2)cn1.Cl | 
9 | 100000 µg/mL | 3300 µg/mL | 50 nM | 6.47 | 0.18 | 7.99 |  | Cc1nccn1-c1cccc(OS(N)(=O)=O)c1.Cl | 0 mmHg

Row | Compound | solubility [1] | solubility [2] | IC50 (Carbonic anhydrase) | pKa [3] | Partition coefficient [4] | pKa [5] | pKa [6] | IOP (Oryctolagus cuniculus)
10 | Cl.NS(=O)(=O)OCCOc1ccc(-n2ccnc2)cc1 | 7400 µg/mL | 700 µg/mL | 23 nM | 5.98 | 1.5 | 9.05 |  | 2.5 mmHg
